Experimental findings from PubChem BioAssay AID624106 (Broad Institute, 2012) are described below.

Activity calls are given as the source filed them.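 Rule for the calls: active = fitted curve reaches a 35% absorbance drop at both wavelengths in duplicate, with AC35 under 50 µM; inactive = the rest, including signal rising instead of falling.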

For the first assay, the system named is P. aeruginosa PAK + EDDHA, OD405 pyoverdine, 28 h. The experiment in a line: P. aeruginosa growth delay with EDDHA chelator – PAK wild type, OD405, dry powder, set 2, dose response (AID 624106).
Conditions: not given
The method in brief:
(§1)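 test system = WT P. aeruginosa PAK | medium = succinate M9 pH 7.0 plus 2 µM EDDHA | doses = compounds 15 nM–100 µM final | incubation = compound exposure 28 h at 30 °C, humidified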
`N#CC(c1ccc(Cl)cc1)N1CCCC1` (centres undefined): the AC35 was > 100 µM (inactive). Same read-out and setting: under `COCCC(C#N)c1ccc(F)cc1` (centres undefined) stands > 100 µM (inactive); under `N#CC(c1cccc(C(F)(F)F)n1)c1ccc(Cl)cc1F` (centres undefined), 18.8 µM. `N#CC(c1ccc(F)cc1)c1cccc(C(F)(F)F)n1` (centres undefined): the AC35 was 45.4 µM.

As to `N#CC(c1cccc(Cl)n1)c1ccc(Cl)cc1F` (centres undefined), the AC35 was 25.9 µM.

Consider `N#Cc1cccc(C(C#N)c2ccc(F)cc2)n1` (centres undefined), for which the AC35 was > 100 µM (inactive). The same measure, in the same setting: under `N#CC(c1ccc(Cl)cc1)c1cccc(Cl)n1` (centres undefined) stands 67 µM. Still for that read-out and setting: under `N#CC(c1ccc(Cl)cc1)c1ccccn1` (centres undefined) stands > 100 µM (inactive); under `N#CC(c1ccc(Cl)cc1)c1cccc(C(F)(F)F)n1` (centres undefined), 19.3 µM.

System in another assay: not listed separately
The description is as above. Particulars: P. aeruginosa PAK + EDDHA, OD405 pyoverdine, 28 h; at 100 µM (top of the series). Summed up: as §1
As to `N#CC(c1ccc(C(F)(F)F)c(Cl)n1)c1ccccc1OC(F)(F)F` (centres undefined), the activity change, negative = inhibition was -16% (inactive). The same measure, in the same setting: under `CCCCC(C#N)c1ccccn1` (centres undefined) stands -4.26% (inactive).

On to `CCCCC(C#N)c1ccc(F)cn1` (centres undefined), for which the activity change, negative = inhibition is -12.4% (inactive). Turning to `COCCC(C#N)c1ccc(Cl)cc1` (centres undefined), the activity change, negative = inhibition was -2.12% (inactive). Same read-out and setting: under `Clc1ccc(C(c2cccc(Cl)n2)c2nn[nH]n2)cc1` (centres undefined) stands 11.9% (inactive); under `CN(C)CCCC(C#N)c1ccc(Cl)cc1` (centres undefined), -3.43% (inactive). With `CN(C)CCCC(C#N)c1ccc(F)cc1` (centres undefined), the activity change, negative = inhibition is -12.9% (inactive). Same read-out and setting: then `COCCOCCC(C#N)c1ccc(Cl)cc1` (centres undefined), with -2.61% (inactive); and `CCCCC(C#N)c1ccc(Cl)cc1` (centres undefined), with -7.02% (inactive). As for `COCCNC(C#N)c1ccc(Cl)cc1` (centres undefined), the activity change, negative = inhibition is -12.1% (inactive). Same read-out and setting: under `N#CC1c2ccc(Cl)cc2CCc2cccnc21` (centres undefined) stands -13.8% (inactive); under `COCCOCCC(C#N)c1ccc(F)cc1` (centres undefined), -8.85% (inactive); under `CCCCC(c1ccc(Cl)cc1)c1nn[nH]n1` (centres undefined), -8.03% (inactive). Regarding `CCCCC(C#N)c1ccc(Cl)cn1` (centres undefined), the activity change, negative = inhibition was -7.7% (inactive).

For the compound `CCCCC(C#N)c1ccc(F)cc1` (centres undefined), the activity change, negative = inhibition is -5.09% (inactive).
